# The source made the active and inactive calls. The rule behind the calls is not given here.
# What was measured:
# Staphylococcus aureus [1] = experiment: microbe, parasite or virus in culture; assay type: functional; conditions: 8325-4, 24 h
# Staphylococcus aureus [2] = experiment: microbe, parasite or virus in culture; assay type: functional; conditions: ATCC 49951, 24 h
# Enterococcus faecalis [3] = experiment: microbe, parasite or virus in culture; assay type: functional; conditions: ATCC 51575, 24 h
# Staphylococcus aureus [4] = experiment: microbe, parasite or virus in culture; assay type: functional; conditions: ATCC 33591, 24 h
# Staphylococcus aureus [5] = experiment: Antimicrobial activity against methicillin-resistant Staphylococcus aureus Mu3 incubated for 24 hrs by broth microdilution method; assay type: functional; conditions: Mu3, 24 h
# Staphylococcus aureus [6] = experiment: microbe, parasite or virus in culture; assay type: functional; conditions: 8325-4, 24 h; remark: listed apart in the source
# Enterococcus faecalis [7] = experiment: microbe, parasite or virus in culture; assay type: functional; conditions: ATCC 19433, 24 h
# Escherichia coli [8] = experiment: Potency index, ratio of MBC to MIC for Escherichia coli W4573; assay type: functional
# Method in brief: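 MBC/MIC ratio. MIC: CLSI broth microdilution, 10⁵ CFU/mL in CAMH broth, 24 h at 37 °C, OD600, 90% inhibition. MBC: well aliquots plated on tryptic soy agar, counted after 24 h, 3-log CFU reduction. Ratio 1–2 read as bactericidal, ≥8 as bacteriostatic.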
# Escherichia coli [9] = experiment: Antimicrobial activity against Escherichia coli W4573 incubated for 24 hrs in broth followed by colony transfer to tryptic soy agar for further 24 hrs incubation; assay type: functional; conditions: W4573, 24 h
# Method in brief: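 MBC: broth microdilution as for MIC (10⁵ CFU/mL, CAMH broth, 24 h, 37 °C). Aliquots from wells were then plated on tryptic soy agar and colonies counted after 24 h. MBC taken as the lowest concentration giving a 3-log CFU reduction.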
# Escherichia coli [10] = experiment: Antimicrobial activity against Escherichia coli W4573 incubated for 24 hrs by broth microdilution method; assay type: functional; conditions: W4573, 24 h
# Method in brief: (§1)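 CLSI broth microdilution. Log-phase bacteria at 10⁵ CFU/mL were exposed to 2-fold serial dilutions (64 to 0.016 μg/mL) in cation-adjusted Mueller-Hinton broth, 5% defibrinated sheep blood added for Streptococcus. Incubated aerobically 24 h at 37 °C. Growth read as OD600; MIC taken as the lowest concentration giving 90% growth inhibition.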
# Escherichia coli [11] = experiment: Antimicrobial activity against Escherichia coli N43 expressing AcrAB efflux pump mutant incubated for 24 hrs by broth microdilution method; assay type: functional; conditions: N43, 24 h
# Escherichia coli [12] = experiment: Antimicrobial activity against ESBL producing Escherichia coli ATCC BAA-201 expressing TEM3 lactamase incubated for 24 hrs by broth microdilution method; assay type: functional; conditions: ATCC BAA-201, 24 h
# Method in brief: as §1
# Enterococcus faecalis [13] = experiment: Stimulation of Enterococcus faecalis FtsZ self-polymerization at 40 ug/mL by microtiter plate-based light scattering assay
# Method in brief: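 Purified E. faecalis FtsZ (10 μM) mixed with compound (0–40 μg/mL) and 1 mM GTP in 50 mM Tris-HCl pH 7.4, 50 mM KCl, 2 mM magnesium acetate, 10 mM CaCl2. Polymerization followed continuously as light scattering (A340) at 25 °C over 400 min.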
# [14] = Binding affinity to Enterococcus faecalis FtsZ at 25 degC by fluorescence anisotropy assay
# [15] = target: T1, Cell division protein FtsZ (Staphylococcus aureus, UniProt P0A031); experiment: Binding affinity to Staphylococcus aureus FtsZ expressed in Escherichia coli BL21 (DE3) at 25 degC by fluorescence anisotropy assay
# T1 sequence (P0A031 whole entry): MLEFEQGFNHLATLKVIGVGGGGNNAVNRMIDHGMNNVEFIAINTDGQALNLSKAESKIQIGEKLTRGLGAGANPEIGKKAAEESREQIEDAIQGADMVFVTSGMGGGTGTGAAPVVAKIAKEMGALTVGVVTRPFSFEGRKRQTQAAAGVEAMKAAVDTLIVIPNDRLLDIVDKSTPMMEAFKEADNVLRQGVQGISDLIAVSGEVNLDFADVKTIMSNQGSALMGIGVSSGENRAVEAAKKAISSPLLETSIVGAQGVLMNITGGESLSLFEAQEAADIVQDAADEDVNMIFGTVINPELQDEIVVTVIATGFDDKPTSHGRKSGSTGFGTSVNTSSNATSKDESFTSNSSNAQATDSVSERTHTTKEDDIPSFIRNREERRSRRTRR
# Method in brief: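 Intrinsic compound fluorescence anisotropy. Compound at 5 μM was titrated with 0–25 μM FtsZ in 50 mM Tris·HCl pH 7.4, 50 mM KCl, 2 mM magnesium acetate. Samples were incubated 5 min at 25 °C, excited at 245 nm with emission at 318 nm, and G-corrected. Runs were in triplicate and averaged. Kd was obtained by nonlinear least-squares fit. SaFtsZ was expressed in E. coli BL21(DE3) and purified by ammonium sulfate, MonoQ and Superdex-200.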
# [16] = target: T2, Cell division protein FtsZ (Escherichia coli K-12, UniProt P0A9A6); experiment: Binding affinity to Escherichia coli FtsZ at 25 degC by fluorescence anisotropy assay
# T2 sequence (P0A9A6 whole entry): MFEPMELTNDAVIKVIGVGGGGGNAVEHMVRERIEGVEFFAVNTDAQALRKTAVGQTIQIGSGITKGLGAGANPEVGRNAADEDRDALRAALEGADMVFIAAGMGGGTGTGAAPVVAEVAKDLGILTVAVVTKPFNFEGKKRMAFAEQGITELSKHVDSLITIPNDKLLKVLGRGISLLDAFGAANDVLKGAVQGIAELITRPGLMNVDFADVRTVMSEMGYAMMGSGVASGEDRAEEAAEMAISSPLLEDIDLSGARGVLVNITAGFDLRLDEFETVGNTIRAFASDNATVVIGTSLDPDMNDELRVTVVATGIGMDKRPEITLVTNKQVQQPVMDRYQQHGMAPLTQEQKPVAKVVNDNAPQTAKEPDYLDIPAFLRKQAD
# [17] = target: T3, Cell division protein FtsZ (Escherichia coli K-12) (UniProt P0A9A6); experiment: Stimulation of Escherichia coli FtsZ self-polymerization at 40 ug/mL by microtiter plate-based light scattering assay
# T3 sequence (whole entry): T2 sequence (P0A9A6 whole entry)
# [18] = target: T4, Cell division protein FtsZ (Staphylococcus aureus) (UniProt P0A031); experiment: Stimulation of Staphylococcus aureus FtsZ self-polymerization at 40 ug/mL by microtiter plate-based light scattering assay
# T4 sequence (whole entry): T1 sequence (P0A031 whole entry)
# [19] = target: Tubulin beta chain (Sus scrofa) (UniProt P02554); experiment: Stimulation of MAP-rich pig beta-tubulin polymerization at 25 ug/mL by microtiter plate-based light scattering assay
# Tubulin beta chain (Sus scrofa), sequence (P02554 whole entry): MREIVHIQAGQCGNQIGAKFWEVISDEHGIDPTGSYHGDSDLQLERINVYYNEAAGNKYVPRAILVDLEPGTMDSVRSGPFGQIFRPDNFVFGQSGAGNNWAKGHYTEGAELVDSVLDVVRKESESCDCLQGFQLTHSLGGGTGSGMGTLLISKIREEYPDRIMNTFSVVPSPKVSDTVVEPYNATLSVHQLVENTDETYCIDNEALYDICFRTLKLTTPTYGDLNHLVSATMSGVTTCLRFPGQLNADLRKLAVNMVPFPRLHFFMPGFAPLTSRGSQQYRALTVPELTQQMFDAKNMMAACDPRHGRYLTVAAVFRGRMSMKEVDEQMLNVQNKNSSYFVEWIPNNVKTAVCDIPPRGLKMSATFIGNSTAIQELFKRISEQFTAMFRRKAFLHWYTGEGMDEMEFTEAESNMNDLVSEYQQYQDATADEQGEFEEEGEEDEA
# Method in brief: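 MAP-rich porcine tubulin (70% β-tubulin, 30% MAPs) at 2 mg/mL with 1 mM GTP. Buffer was 80 mM PIPES·NaOH pH 7.0, 2 mM MgCl₂, 1 mM EGTA. Light scattering was followed as A340 continuously at 37 °C for 60 min, against a DMSO vehicle.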
# Staphylococcus aureus [20] = experiment: Antimicrobial effect against 3x10^9 CFU/ml methicillin-sensitive Staphylococcus aureus 8325-4 at 4 to 32 times MIC assessed as incidence of colonies growth measured after 24 incubation by large inoculation approach based drug resistance detection method; assay type: functional, organism-based
# Method in brief: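 Inoculum count checked on nonselective plates. Incubated at 37 °C and examined after 24 h and daily thereafter. Mutation frequency = colonies on selective plates / total bacteria plated.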
# [21] = target: Tubulin beta chain (Sus scrofa) (UniProt P02554); conditions: 10 ug/mL
# [22] = target: T4, Cell division protein FtsZ (Staphylococcus aureus); experiment: Binding affinity to Staphylococcus aureus FtsZ expressed in Escherichia coli BL21 (DE3) by fluorescence anisotropy BoGTPgammaS competition assay
# Method in brief: (§2)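 Competition with fluorescent BoGTPγS. BoGTPγS (1 μM final) was mixed with 5 μM FtsZ and compound or unlabeled GTP at 0–40 μM. Buffer was 50 mM Tris·HCl pH 7.4, 50 mM KCl, 2 mM magnesium acetate. After 5 min at 25 °C, anisotropy was read at excitation 488 nm and emission 510 nm, in triplicate and averaged.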
# [23] = target: T3, Cell division protein FtsZ (Escherichia coli K-12); experiment: Binding affinity to Escherichia coli FtsZ by fluorescence anisotropy BoGTPgammaS competition assay
# Method in brief: as §2
# Enterococcus faecalis [24] = experiment: Binding affinity to Enterococcus faecalis FtsZ by fluorescence anisotropy BoGTPgammaS competition assay
# Method in brief: as §2
SMILES,MIC (Staphylococcus aureus [1]) [µg/mL],MIC (Staphylococcus aureus [2]) [µg/mL],MIC (Enterococcus faecalis [3]) [µg/mL],MIC (Staphylococcus aureus [4]) [µg/mL],MIC (Staphylococcus aureus [5]) [µg/mL],MIC (Enterococcus faecalis [7]) [µg/mL],MIC (Escherichia coli [10]) [µg/mL],MIC (Escherichia coli [12]) [µg/mL],Activity [18],further results
CC[C@H]1OC(=O)[C@H](C)[C@@H](O[C@H]2C[C@@](C)(OC)[C@@H](O)[C@H](C)O2)[C@H](C)[C@@H](O[C@@H]2O[C@H](C)C[C@H](N(C)C)[C@H]2O)[C@](C)(O)C[C@@H](C)C(=O)[C@H](C)[C@@H](O)[C@]1(C)O [ERYTHROMYCIN],0.125,0.25,> 64,> 64,> 64,1,,,,MBC (Staphylococcus aureus [6]): 32 µg/mL
NC[C@@H]1O[C@H](O[C@H]2[C@@H](O)[C@H](O[C@@H]3[C@@H](O)[C@H](N)C[C@H](N)[C@H]3O[C@H]3O[C@H](CN)[C@@H](O)[C@H](O)[C@H]3N)O[C@@H]2CO)[C@H](N)[C@@H](O)[C@@H]1O.O.O=S(=O)(O)O [NEOMYCIN TRISULFATE HYDRATE],,,,,,,1,,,Ratio (Escherichia coli [8]): 2; MBC (Escherichia coli [9]): 2 µg/mL
NCC[C@H](O)C(=O)N[C@@H]1C[C@H](N)[C@@H](O[C@H]2O[C@H](CN)[C@@H](O)[C@H](O)[C@H]2O)[C@H](O)[C@H]1O[C@H]1O[C@H](CO)[C@@H](O)[C@H](N)[C@H]1O.O=S(=O)(O)O,,,,,,,2,> 64,,MIC (Escherichia coli [11]): 1 µg/mL
CC(C)(C)c1ccc(-c2ccnc(CNC(=N)N)c2)cc1,8,8,64,16,8,32,64,64,inactive,Activity (Enterococcus faecalis [13]): inactive; MIC (Escherichia coli [11]): 8 µg/mL; Kd [14]: Not Active; Kd [15]: Not Active; Kd [16]: Not Active; Activity [17]: inactive
CC1(C)S[C@@H]2[C@H](NC(=O)[C@H](N)c3ccccc3)C(=O)N2[C@H]1C(=O)[O-].[Na+] [AMPICILLIN SODIUM],,,,,,,4,> 64,,Activity [17]: inactive
CC(=O)O[C@H]1C(=O)[C@@]2(C)[C@H]([C@H](OC(=O)c3ccccc3)[C@]3(O)C[C@H](OC(=O)[C@H](O)[C@@H](NC(=O)c4ccccc4)c4ccccc4)C(C)=C1C3(C)C)[C@]1(OC(C)=O)CO[C@@H]1C[C@@H]2O,,,,,,,,,,Activity [19]: Active
CC(C)(C)c1ccc(-c2cc(CNC(=N)N)ncn2)cc1,64,32,> 64,64,32,> 64,> 64,> 64,inactive,Activity (Enterococcus faecalis [13]): inactive; MIC (Escherichia coli [11]): 32 µg/mL; Kd [14]: Not Active; Kd [15]: Not Active; Kd [16]: Not Active; Activity [17]: inactive
Cc1onc(-c2ccccc2Cl)c1C(=O)N[C@@H]1C(=O)N2[C@@H]1SC(C)(C)[C@@H]2C(=O)[O-].[Na+] [OXACILLIN SODIUM SALT],0.063,0.25,64,> 64,> 64,8,,,inactive,
CN[C@H](CC(C)C)C(=O)N[C@H]1C(=O)N[C@@H](CC(N)=O)C(=O)N[C@H]2C(=O)N[C@H]3C(=O)N[C@H](C(=O)N[C@H](C(=O)O)c4cc(O)cc(O)c4-c4cc3ccc4O)[C@H](O)c3ccc(c(Cl)c3)Oc3cc2cc(c3O[C@@H]2O[C@H](CO)[C@@H](O)[C@H](O)[C@H]2O[C@H]2C[C@](C)(N)[C@H](O)[C@H](C)O2)Oc2ccc(cc2Cl)[C@H]1O.Cl [VANCOMYCIN HYDROCHLORIDE],,,> 64,,,1,,,,Activity (Enterococcus faecalis [13]): inactive; MBC (Staphylococcus aureus [6]): 1 µg/mL
CCC[C@@H]1C[C@@H](C(=O)N[C@@H]([C@H]2O[C@H](SC)[C@H](O)[C@@H](O)[C@H]2O)[C@H](C)Cl)N(C)C1.Cl [CLINDAMYCIN HYDROCHLORIDE],0.031,0.063,> 64,> 64,> 64,2,,,inactive,
CO[C@H]1/C=C/O[C@@]2(C)Oc3c(C)c(O)c4c(O)c(c(/C=N/N5CCN(C)CC5)c(O)c4c3C2=O)NC(=O)/C(C)=C\C=C\[C@H](C)[C@H](O)[C@@H](C)[C@@H](O)[C@@H](C)[C@H](OC(C)=O)[C@@H]1C,,,,,,,,,,Activity (Staphylococcus aureus [20]): inactive
COC(=O)Nc1nc2cc(C(=O)c3cccs3)ccc2[nH]1,,,,,,,,,,inhibition [21]: Active
"Nc1nc(=O)c2ncn([C@@H]3O[C@H](COP(=O)(O)OP(=O)(O)OP(=O)(O)O)[C@@H](O)C3O)c2[nH]1 (single isomer, unassigned)",,,,,,,,,,Activity [22]: Dose-dependent effect; Activity [23]: Dose-dependent effect; Activity (Enterococcus faecalis [24]): Dose-dependent effect
